From publication PMC2865030 (Biochemical Journal, 2008) come the findings set out here.

This assay has as its target yeast Hsp90 M705V. The assay is described as follows: ITC of TPR-domain proteins with yeast Hsp90 M705V. The format is binding. The conditions noted are these: 300 μM CHIP injected into 30 μM yeast Hsp90 M705V, 30 °C, pH 8.0. In outline:
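ITC: mouse CHIP or yeast Tah1 (His tags cleaved) at 300 µM was titrated as 9–11 injections of 27 µl into 30 µM yeast Hsp90 M705V. Runs were at 30 °C for CHIP and 4 °C for Tah1, in 20 mM Tris/HCl pH 8.0, 1 mM EDTA, 5 mM NaCl. Data were corrected for separately measured heat of dilution and fitted by nonlinear least squares for stoichiometry, binding constant and enthalpy.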

B1: CHIP: mouse C-terminal of Hsp70-interacting protein, TPR-domain co-chaperone involved in ubiquitylation of chaperone-bound client proteins (protein)
chain: MKGKEEKEGGARLGTGGGGSPDKSPSAQELKEQGNRLFVGRKYPEAAACYGRAITRNPLVAVYYTNRALCYLKMQQPEQALADCRRALELDGQSVKAHFFLGQCQLEMESYDEAIANLQRAYSLAKEQRLNFGDDIPSALRIAKKKRWNSIEERRIHQESELHSYLTRLIAAERERELEECQRNHEGHEDDGHIRAQQACIEAKHDKYMADMDELFSQVDEKRKKRDIPDYLCGKISFELMREPCITPSGITYDRKDIEEHLQRVGHFDPVTRSPLTQEQLIPNLAMKEVIDAFISENGWVEDY
modifications: left off: His-PreScission tag, end not stated, cleaved
The Kd is the free concentration of one partner at which half of the binding sites on the other are occupied at equilibrium, for simple one-to-one binding. As to B1, the affinity, expressed as Kd, was 6.7 ± 0.62 µM.
